Data taken from ChEMBL document CHEMBL1138199, “Identification of compounds with anti-West Nile Virus activity” (J Med Chem, 2006).

How the values were obtained:
[1] = Therapeutic index (CC50/EC50) in Vero cells; type: cell-based; settings: monkey, read-out: Ratio CC50/EC50
Procedure, shortened: (§1)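 TI computed as CC50/EC50, using MTT CC50 and replicon EC50 in BHK-21 cells, or MTT CC50 and Rluc-FL-WNV EC50 in Vero cells.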

[2] = system: West Nile virus; experiment: Inhibition of Rluc-FL-WNV replicon in Vero cells; type: functional, organism-based
Procedure, shortened: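 Vero cells infected with full-length WNV carrying Renilla luciferase reporter (Rluc-FL-WNV), covering entry, replication and assembly; inhibition read as suppression of luciferase signal. Compounds first screened at 30 µM in 1% DMSO final, then EC50 (µM) determined.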

[3] = system: BHK-21; experiment: Cytotoxicity against BHK21 cell line by MTT assay; type: functional; settings: Mesocricetus auratus
Procedure, shortened: (§2)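 MTT cytotoxicity assay run in BHK-21 and Vero cells on compounds giving >50% Rluc inhibition in the primary screens; CC50 reported in µM.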

[4] = system: BHK-21; experiment: Inhibition of West Nile virus VLP replicon in BHK21 cell line; type: functional, cell-based; settings: Mesocricetus auratus
Procedure, shortened: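 Naive BHK-21 cells infected with virus-like particles, made by expressing WNV structural proteins in cells carrying the Rluc-Neo-Rep replicon, which package replicon RNA. This captures entry and replication but not assembly. Inhibition is read as suppression of Renilla luciferase signal. Compounds were given in 1% DMSO final, and EC50 is in µM.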

[5] = Therapeutic index (CC50/EC50) in BHK21 cells; type: cell-based, BHK-21; settings: hamster, read-out: Ratio CC50/EC50; procedure, shortened: as §1
[6] = system: West Nile virus; experiment: Inhibition of West Nile viral Rluc-Neo-Rep in BHK21 cell line; type: functional, organism-based; settings: BHK-21
Procedure, shortened: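 BHK-21 cell line stably carrying Rluc-Neo-Rep replicon; inhibition read as suppression of Renilla luciferase signal. Initial screen at 30 µM, 1% DMSO final; EC50 (µM) then determined.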

[7] = system: Vero; experiment: Cytotoxicity against Vero cells by MTT assay; type: functional; settings: Chlorocebus sabaeus; procedure, shortened: as §2
[8] = system: Vero; experiment: Inhibition of West Nile viral Rluc-Neo-Rep in Vero cells; type: functional, cell-based; settings: Chlorocebus sabaeus
Procedure, shortened: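 Vero cells containing the Rluc-Neo-Rep replicon, used to check cell-line dependence; inhibition measured as suppression of Renilla luciferase signal, EC50 in µM.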

| Compound | selectivity ratio [1] | EC50 [2] | CC50 [3] | EC50 [4] | selectivity ratio [5] | EC50 [6] | CC50 [7] | EC50 [8] |
| --- | --- | --- | --- | --- | --- | --- | --- | --- |
| CN1CCN(C(=O)c2cccc3c(NCCc4c[nH]c5ccccc45)c4ccccc4nc23)CC1 | 2.8 | 18 µM | 150 µM | 17 µM | 14 | 10.5 µM | 50 µM |  |
| O=C(Cc1ccc(Cl)cc1)N1N=C(c2cccs2)CC1c1ccc(Cl)cc1 (configuration not stated) |  |  | > 300 µM |  | > 16 | 19 µM |  |  |
| O=C(Cc1ccc(Cl)cc1)N1N=C(c2ccco2)CC1c1ccc(Br)cc1 (configuration not stated) |  |  | > 300 µM |  | > 15 | 20 µM |  |  |
| COc1c(C)c2c(c(O)c1C/C=C(\C)CCC(=O)O)C(=O)OC2 [MYCOPHENOLIC ACID] |  | 0.04 µM |  | 0.04 µM |  | 1.4 µM |  | 0.08 µM |
| O=C(c1ccc([N+](=O)[O-])cc1)N1N=C(c2cccs2)CC1c1ccc(Cl)cc1 (configuration not stated) |  |  | > 300 µM |  | > 1.3 | 225 µM |  |  |
| O=C(c1ccccc1)N1N=C(c2cccs2)CC1c1ccc(Cl)cc1 (configuration not stated) | > 13 | 23 µM | > 300 µM | 15 µM | > 18 | 17 µM | > 300 µM | 15 µM |
| O=C(Cc1ccc(Cl)cc1)N1N=C(c2cccs2)CC1c1ccc(Br)cc1 (configuration not stated) |  |  | > 300 µM |  | > 16 | 19 µM |  |  |
| O=C(c1cccc2c(Oc3ccccc3)c3ccccc3nc12)N1CCOCC1 | 2 | 22 µM | 155 µM | > 30 µM | < 5.1 | > 30 µM | 45 µM |  |
| CCN(CC)C(=O)c1ccc2c(NC3CCN(Cc4ccccc4)CC3)c3ccccc3nc2c1 | 2.7 | 20 µM | 150 µM | 6 µM | 12 | 12.5 µM | 55 µM |  |
| CN1CCN(c2cc(-c3ccc(C(C)(C)C)cc3)nc3ccccc23)CC1 | 1.3 | 15 µM | 50 µM | 8 µM | 3.4 | 14.5 µM | 20 µM |  |
| CN1CCN(C(=O)c2ccc3c(Oc4ccccc4)c4ccccc4nc3c2)CC1 | 1.4 | 28 µM | 100 µM | 18 µM | 3.6 | 28 µM | 40 µM |  |
| CN1CCN(C(=O)c2ccc3nc4ccccc4c(NC4CCN(Cc5ccccc5)CC4)c3c2)CC1 | 3.2 | 25 µM | 100 µM | 25 µM | 3.6 | 28 µM | 80 µM |  |
| O=C(c1ccccc1)N1N=C(c2cccs2)CC1c1ccc([N+](=O)[O-])cc1 (configuration not stated) |  |  | > 300 µM |  | > 1.5 | 200 µM |  |  |
| O=C(Cc1ccccc1)N1N=C(c2cccs2)CC1c1ccc(Cl)cc1 (configuration not stated) |  |  | 65 µM |  | 3.3 | 20 µM |  |  |
| O=C(c1ccccc1)N1N=C(c2cccs2)CC1c1ccc(F)cc1 (configuration not stated) |  |  | 100 µM |  | 1.7 | 59 µM |  |  |
| CCN(CC)C(=O)c1ccc2nc3ccccc3c(NC3CCN(Cc4ccccc4)CC3)c2c1 | 2.5 | 20 µM | 120 µM | 22 µM | 5.4 | 22 µM | 50 µM |  |
| CCN(CC)C(=O)c1ccc2nc3ccccc3c(NCCc3c[nH]c4ccccc34)c2c1 | 5 | 15 µM | 110 µM | 20 µM | 4.4 | 25 µM | 75 µM |  |
| CN1CCN(C(=O)c2ccc3nc4ccccc4c(NCCc4c[nH]c5ccccc45)c3c2)CC1 | 2.6 | 25 µM | 170 µM | 27 µM | 6.1 | 28 µM | 65 µM |  |
| CN1CCN(c2cc(-c3ccc(C(C)(C)C)cc3)c3ccccc3n2)CC1 | 0.8 | 30 µM | 110 µM | 20 µM | 6.5 | 17 µM | 25 µM |  |
| CN1CCN(C(=O)c2ccc3c(NCCc4c[nH]c5ccccc45)c4ccccc4nc3c2)CC1 | < 1.5 | > 30 µM | 150 µM | 10 µM | 11 | 13.7 µM | 45 µM |  |

| Compound | selectivity ratio [1] | EC50 [2] | CC50 [3] | EC50 [4] | selectivity ratio [5] | EC50 [6] | CC50 [7] | EC50 [8] |
| --- | --- | --- | --- | --- | --- | --- | --- | --- |
| CN1CCN(C(=O)c2cccc3c(Oc4ccccc4)c4ccccc4nc23)CC1 | 2.5 | 20 µM | 150 µM | 20 µM | 7.5 | 20 µM | 50 µM |  |
| CN1CCN(C(=O)c2ccc3c(NC4CCN(Cc5ccccc5)CC4)c4ccccc4nc3c2)CC1 | 2.7 | 30 µM | 150 µM | 8 µM | 9.7 | 15.5 µM | 80 µM |  |
| COc1ccc(C2CC(c3cccs3)=NN2C(=O)c2ccccc2)cc1 (configuration not stated) |  | > 30 µM | > 300 µM |  | > 4.8 | 63 µM |  |  |
| CN1CCN(Cc2ccc3c(c2)Oc2ccccc2C3O)CC1 (configuration not stated) | 5 | 10 µM | 325 µM | 4 µM | 24 | 13.5 µM | 50 µM |  |
| CN1CCN(C(=O)c2ccc3nc4ccccc4c(Oc4ccccc4)c3c2)CC1 | 4 | 20 µM | 100 µM | 20 µM | 4.7 | 21 µM | 80 µM |  |
| CC(C)(C)C(=O)N1N=C(c2cccs2)CC1c1ccc(Cl)cc1 (configuration not stated) |  |  | 90 µM |  | 1.5 | 60 µM |  |  |
| O=C(c1cccc2c(NC3CCN(Cc4ccccc4)CC3)c3ccccc3nc12)N1CCOCC1 | < 3 | > 30 µM | 300 µM | 20 µM | 15 | 20 µM | 90 µM |  |
| O=C(c1ccccc1)N1N=C(c2cccs2)CC1c1ccc(Br)cc1 (configuration not stated) |  | > 30 µM | > 300 µM |  | > 12 | 25 µM |  |  |
| O=C(c1ccccc1)N1N=C(c2ccc(Br)s2)CC1c1ccc(Cl)cc1 (configuration not stated) |  |  | > 300 µM |  | > 18 | 17 µM |  |  |
| NC(=O)c1ncn([C@@H]2O[C@H](CO)[C@@H](O)[C@H]2O)n1 [RIBAVIRIN] |  | 30 µM |  | 1.1 µM |  | 18 µM |  | 119 µM |
| CCN(CC)C(=O)c1ccc2c(NCCc3c[nH]c4ccccc34)c3ccccc3nc2c1 | 1.8 | 25 µM | 125 µM | 7 µM | 18 | 7 µM | 45 µM |  |
| CN1CCN(C(=O)c2cccc3c(NC4CCN(Cc5ccccc5)CC4)c4ccccc4nc23)CC1 | 3.6 | 22 µM | 300 µM | 20 µM | 20 | 15 µM | 80 µM |  |
| O=C(c1ccccc1)N1N=C(c2ccccc2)CC1c1ccc(Cl)cc1 (configuration not stated) |  |  | 250 µM |  | 12.5 | 20 µM |  |  |
| CCN(CC)C(=O)c1cccc2c(NCCc3c[nH]c4ccccc34)c3ccccc3nc12 | 2.5 | 20 µM | 150 µM | 9 µM | 16 | 9.2 µM | 50 µM |  |
| CN1CCN(Cc2ccc3c(c2)Oc2ccccc2C3)CC1 | < 3 | > 30 µM | 200 µM | 28 µM | < 6.7 | > 30 µM | 90 µM |  |
| CC(C)(C)C(=O)N1N=C(C(C)(C)C)CC1c1ccc(Cl)cc1 (configuration not stated) |  |  | 60 µM |  | 2.2 | 27 µM |  |  |
| CCN(CC)C(=O)c1cccc2c(NC3CCN(Cc4ccccc4)CC3)c3ccccc3nc12 | 3.4 | 22 µM | 350 µM | 20 µM | 44 | 8 µM | 75 µM |  |
| COc1ccc(C2CC(c3cccs3)=NN2C(=O)Cc2ccc(Cl)cc2)cc1 (configuration not stated) |  |  | > 300 µM |  | > 10 | 30 µM |  |  |
| O=C(c1cccc2c(NCCc3c[nH]c4ccccc34)c3ccccc3nc12)N1CCOCC1 | < 2 | > 30 µM | 250 µM | 23 µM | 13 | 20 µM | 60 µM |  |
| CC(C)(C)C1=NN(C(=O)c2ccccc2)C(c2ccc(Cl)cc2)C1 (configuration not stated) |  |  | 65 µM |  | 1.1 | 57 µM |  |  |
